Assay results as given in ChEMBL document CHEMBL4033712, “Synthesis and biological evaluation of new C-12(α/β)-(N-) sulfamoyl-phenylamino-14-deoxy-andrographolide derivatives as potent anti-cancer agents” (Bioorg Med Chem Lett, 2017).

Assays:
Format in all cases: functional
K562 = assay: Growth inhibition of human K562 cells incubated for 48 hrs by sulforhodamine B assay; details: K562, 48 h
How it was run: (§1)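 NCI-60 five-dose screen at 0.01, 0.1, 1, 10 and 100 µM, 48 h incubation, sulforhodamine B end point. GI50 (50% decrease in net growth), TGI (total growth inhibition) and LC50 (net 50% loss of initial cells) taken from log concentration versus % growth inhibition curves.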

M14 = assay: Growth inhibition of human M14 cells incubated for 48 hrs by sulforhodamine B assay; details: M14, 48 h; how it was run: as §1
MCF7 = assay: Growth inhibition of human MCF7 cells incubated for 48 hrs by sulforhodamine B assay; details: MCF7, 48 h; how it was run: as §1
SF-539 = assay: Growth inhibition of human SF539 cells incubated for 48 hrs by sulforhodamine B assay; details: SF-539, 48 h
How it was run: (§2)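 NCI 60 human tumour cell line panel, five-dose study at 0.01, 0.1, 1, 10 and 100 µM, 48 h incubation. Sulforhodamine B protein-binding dye end point. GI50 (50% decrease in net cell growth), TGI (total growth inhibition) and LC50 (net 50% loss of initial cells) read from log concentration versus % growth inhibition curves.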

KM12 = assay: Growth inhibition of human KM12 cells incubated for 48 hrs by sulforhodamine B assay; details: KM12, 48 h; how it was run: as §1
PC-3 = assay: Growth inhibition of human PC3 cells incubated for 48 hrs by sulforhodamine B assay; details: PC-3, 48 h; how it was run: as §1
SK-MEL-5 = assay: Growth inhibition of human SK-MEL-5 cells incubated for 48 hrs by sulforhodamine B assay; details: SK-MEL-5, 48 h; how it was run: as §2
DU-145 = assay: Growth inhibition of human DU145 cells incubated for 48 hrs by sulforhodamine B assay; details: DU-145, 48 h; how it was run: as §1
T47D = assay: Growth inhibition of human T47D cells incubated for 48 hrs by sulforhodamine B assay; how it was run: as §2
MDA-MB-231 = assay: Growth inhibition of human MDA-MB-231 cells incubated for 48 hrs by sulforhodamine B assay; details: MDA-MB-231, 48 h; how it was run: as §1
RPMI-8226 = assay: Growth inhibition of human RPMI8226 cells incubated for 48 hrs by sulforhodamine B assay; details: RPMI-8226, 48 h; how it was run: as §2
SK-MEL-2 = assay: Growth inhibition of human SK-MEL-2 cells incubated for 48 hrs by sulforhodamine B assay; details: SK-MEL-2, 48 h; how it was run: as §2
EKVX = assay: Growth inhibition of human EKVX cells incubated for 48 hrs by sulforhodamine B assay; how it was run: as §1
SW-620 = assay: Growth inhibition of human SW620 cells incubated for 48 hrs by sulforhodamine B assay; details: SW-620, 48 h; how it was run: as §2
CAKI-1 = assay: Growth inhibition of human Caki1 cells incubated for 48 hrs by sulforhodamine B assay; details: CAKI-1, 48 h; how it was run: as §1
HCC 2998 = assay: Growth inhibition of human HCC2998 cells incubated for 48 hrs by sulforhodamine B assay; details: HCC 2998, 48 h; how it was run: as §1
CCRF-CEM = assay: Growth inhibition of human CCRF-CEM cells incubated for 48 hrs by sulforhodamine B assay; how it was run: as §1
HCT-116 = assay: Growth inhibition of human HCT116 cells incubated for 48 hrs by sulforhodamine B assay; details: HCT-116, 48 h; how it was run: as §1
HCT-15 = assay: Growth inhibition of human HCT15 cells incubated for 48 hrs by sulforhodamine B assay; details: HCT-15, 48 h; how it was run: as §1
ACHN = assay: Growth inhibition of human ACHN cells incubated for 48 hrs by sulforhodamine B assay; how it was run: as §1
HL-60(TB) = assay: Growth inhibition of human HL-60(TB) cells incubated for 48 hrs by sulforhodamine B assay; details: HL-60, 48 h
How it was run: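 NCI-60 five-dose screen at 0.01, 0.1, 1, 10 and 100 µM for 48 h, sulforhodamine B read-out. GI50 taken from log concentration versus % growth inhibition curves as the concentration giving 50% decrease in net cell growth.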

BT-549 = assay: Growth inhibition of human BT549 cells incubated for 48 hrs by sulforhodamine B assay; details: BT-549, 48 h; how it was run: as §1
A498 = assay: Growth inhibition of human A498 cells incubated for 48 hrs by sulforhodamine B assay; details: A498, 48 h; how it was run: as §1
UACC-62 = assay: Growth inhibition of human UACC62 cells incubated for 48 hrs by sulforhodamine B assay; details: UACC-62, 48 h; how it was run: as §2
RXF 393 = assay: Growth inhibition of human RXF393 cells incubated for 48 hrs by sulforhodamine B assay; details: RXF 393, 48 h; how it was run: as §2
SNB-19 = assay: Growth inhibition of human SNB19 cells incubated for 48 hrs by sulforhodamine B assay; details: SNB-19, 48 h; how it was run: as §2
[1] = read-out: LC50 (the source's name)

C=C1CC[C@@H]2[C@](C)(COC(C)=O)[C@H](OC(C)=O)CC[C@@]2(C)[C@H]1CC(Nc1ccc(S(=O)(=O)Nc2ccc(Cl)nn2)cc1)C1=CCOC1=O (some centres not stated) showed a GI50 (K562) of 0.52 µM, a TGI (K562) of 5.19 µM and a CC50 (K562; [1]) greater than 100 µM. The GI50 (M14) was 1.45 µM, the TGI (M14) was 3.41 µM and the CC50 (M14; [1]) was 8.04 µM. The GI50 (MCF7) was 0.78 µM, the TGI (MCF7) was 2.9 µM and the GI50 (SF-539) was 1.23 µM. For the same compound, the TGI (SF-539) was 2.63 µM, the CC50 (SF-539; [1]) was 5.62 µM and the GI50 (KM12) was 1.7 µM. The TGI (KM12) was 3.49 µM, the CC50 (KM12; [1]) was 7.16 µM and the GI50 (PC-3) was 2.24 µM. The TGI (PC-3) was 5.25 µM, the CC50 (PC-3; [1]) was 15.8 µM and the GI50 (SK-MEL-5) was 1.6 µM. The TGI (SK-MEL-5) was 3.13 µM, the CC50 (SK-MEL-5; [1]) was 6.13 µM and the GI50 (DU-145) was 1.7 µM. The TGI (DU-145) was 3.45 µM, the CC50 (DU-145; [1]) was 7.02 µM and the GI50 (T47D) was 1.51 µM. The TGI (T47D) was 4.25 µM, the CC50 (T47D; [1]) was greater than 100 µM and the GI50 (MDA-MB-231) was 1.9 µM. The LC50 (concentration giving net 50% loss of initial cells) (MDA-MB-231) was 8.27 µM, the TGI (MDA-MB-231) was 3.96 µM and the GI50 (RPMI-8226) was 0.44 µM. The TGI (RPMI-8226) was 3.04 µM, the CC50 (RPMI-8226; [1]) was greater than 100 µM and the GI50 (SK-MEL-2) was 1.77 µM. For the same compound, the TGI (SK-MEL-2) was 3.99 µM, the CC50 (SK-MEL-2; [1]) was 8.97 µM and the GI50 (EKVX) was 4.53 µM. For the same compound, the TGI (EKVX) was 17 µM, the CC50 (EKVX; [1]) was 41.3 µM and the GI50 (SW-620) was 1.07 µM. The TGI (SW-620) was 2.8 µM, the CC50 (SW-620; [1]) was 7.34 µM and the GI50 (CAKI-1) was 2.28 µM. It also gave a TGI (CAKI-1) of 100 µM, a CC50 (CAKI-1; [1]) of 31.7 µM and a GI50 (HCC 2998) of 1.84 µM. The TGI (HCC 2998) was 3.86 µM, the CC50 (HCC 2998; [1]) was 8.08 µM and the GI50 (CCRF-CEM) was 0.46 µM. The TGI (CCRF-CEM) was 2.6 µM, the CC50 (CCRF-CEM; [1]) was greater than 100 µM and the GI50 (HCT-116) was 1.08 µM. The TGI (HCT-116) was 2.32 µM, the CC50 (HCT-116; [1]) was 4.96 µM and the GI50 (HCT-15) was 0.88 µM. For the same compound, the TGI (HCT-15) was 2.3 µM, the CC50 (HCT-15; [1]) was 5.51 µM and the GI50 (ACHN) was 1.68 µM. The TGI (ACHN) was 3.32 µM, the CC50 (ACHN; [1]) was 6.57 µM and the GI50 (HL-60(TB)) was 1.32 µM. The TGI (HL-60(TB)) was 4.44 µM, the CC50 (HL-60(TB); [1]) was greater than 100 µM and the GI50 (BT-549) was 1.58 µM. The TGI (BT-549) was 3.14 µM, the CC50 (BT-549; [1]) was 6.28 µM and the GI50 (A498) was 1.4 µM. The LC50 (concentration giving net 50% loss of initial cells) (A498) was 15.6 µM, the TGI (A498) was 4.26 µM and the GI50 (UACC-62) was 1.49 µM. It also gave a TGI (UACC-62) of 3.86 µM, a CC50 (UACC-62; [1]) of 10 µM and a GI50 (RXF 393) of 1.77 µM. It also gave a TGI (RXF 393) of 3.29 µM, a CC50 (RXF 393; [1]) of 6.14 µM and a GI50 (SNB-19) of 1.91 µM. For the same compound, the TGI (SNB-19) was 3.91 µM and the CC50 (SNB-19; [1]) was 8 µM.
